The record followed here is ChEMBL document CHEMBL1151833, “Cytotoxic oleanane triterpene saponins from Albizia chinensis” (J Nat Prod, 2009).

In one data set the test system is A549. Kind of data set: Cytotoxicity against human A549 cells after 96 hrs by MTT assay. The class given is functional, cell-based. As to conditions: A549, 96 h. The gist of the method: (§1)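 Cells kept in RPMI 1640 with 10% FBS, penicillin and streptomycin, at 37 °C in 5% CO2. Seeded at 1.5 × 10^3 cells per well and left 24 h. Compounds added in DMSO, five concentrations over a final 0.01-10 […], each in three parallel wells, for 96 h. MTT (0.2%) added for 4 h, formazan dissolved in DMSO, read at 570 nm. IC50 taken from dose-response curves as 50% loss of optical density versus DMSO control.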
(In general: Formazan colour is commonly taken as a measure of viable cells.)

The next data set has as its system A2780. Kind of data set: Cytotoxicity against human A2780 cells after 96 hrs by MTT assay. The class given is functional, cell-based. As to conditions: A2780, 96 h. The gist of the method:
as §1

Data set [1] in a line: Toxicity in rabbit erythrocytes assessed as hemolytic activity. The class given is cell-based, Oryctolagus cuniculus, Erythrocyte. The gist of the method: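 Rabbit erythrocytes prepared by the Chinese Pharmacopoeia method. Compounds tested at 0.01, 0.05, 0.1, 0.5, 2.5, 10 and 100 µM using a procedure adapted from the literature. Result given as HC50.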
Another data set has as its system HCT-8. Kind of data set: Cytotoxicity against human HCT8 cells after 96 hrs by MTT assay. The data set is classed as functional, cell-based. To be noted: HCT-8, 96 h. In a few lines: as §1
A further data set concerns Bel-7402. The data set is described as follows: Cytotoxicity against human Bel7402 cells after 96 hrs by MTT assay. The data set is classed as functional, cell-based. As to conditions: Bel-7402, 96 h. In a few lines: as §1
The next data set deals with BGC-823. Kind of data set: Cytotoxicity against human BGC823 cells after 96 hrs by MTT assay. The data set is classed as functional, cell-based. To be noted: BGC-823, 96 h. In a few lines:
as §1

Where only a bound is given, the exact number is not on record here.

With `C=C[C@](C)(CC/C=C(\C)C(=O)O[C@H]1[C@H](O)[C@@H](O)[C@H](O[C@](C)(C=C)CC/C=C(\CO)C(=O)O[C@H]2C[C@]3(C(=O)O[C@@H]4O[C@H](CO)[C@@H](O)[C@H](O)[C@H]4O[C@@H]4O[C@@H](C)[C@H](O[C@@H]5O[C@@H](CO)[C@H](O)[C@H]5O)[C@@H](O[C@@H]5O[C@H](CO)[C@@H](O)[C@H](O)[C@H]5O)[C@H]4O)[C@H](O)C[C@]4(C)C(=CC[C@@H]5[C@@]6(C)CC[C@H](O[C@@H]7O[C@H](CO[C@@H]8OC[C@H](O)[C@H](O)[C@H]8O[C@@H]8OC[C@@H](O)[C@H](O)[C@H]8O)[C@@H](O)[C@H](O)[C@H]7O[C@@H]7O[C@H](CO)[C@@H](O)[C@H](O)[C@H]7O)C(C)(C)[C@@H]6CC[C@]54C)[C@@H]3CC2(C)C)O[C@@H]1C)O[C@@H]1O[C@H](C)[C@@H](O)[C@H](O)[C@H]1O` [ALBIZOSIDE C], the IC50 – broadly, the concentration that inhibits the measured activity by half – in the data set with A549 was found to be 10 nM; in the data set on A2780, 300 nM; with HCT-8, 400 nM; with Bel-7402 it was 400 nM; in the data set on BGC-823 it was 1700 nM. Moreover, the HC50 (usually the concentration that lyses half of the red blood cells) in data set [1] turned out to be 700 nM.

`CC[C@@]1(O)C(=O)OCc2c1cc1n(c2=O)Cc2cc3ccccc3nc2-1` [CAMPTOTHECIN]: it took 300 nM to reach half-maximal inhibition with A2780 (IC50).

As to `C=C[C@](C)(CC/C=C(\CO)C(=O)O[C@H]1C[C@]2(C(=O)O[C@@H]3O[C@H](CO)[C@@H](O)[C@H](O)[C@H]3O[C@@H]3O[C@@H](C)[C@H](O[C@@H]4O[C@@H](CO)[C@H](O)[C@H]4O)[C@@H](O[C@@H]4O[C@H](CO)[C@@H](O)[C@H](O)[C@H]4O)[C@H]3O)[C@H](O)C[C@]3(C)C(=CC[C@@H]4[C@@]5(C)CC[C@H](O[C@@H]6O[C@H](CO[C@@H]7O[C@H](C)[C@H](O)[C@H](O)[C@H]7O[C@@H]7OC[C@@H](O)[C@H](O)[C@H]7O)[C@@H](O)[C@H](O)[C@H]6O)C(C)(C)[C@@H]5CC[C@]43C)[C@@H]2CC1(C)C)O[C@@H]1O[C@H](C)[C@@H](O)[C@H](O)[C@H]1O` [PROSAPOGENIN 10], the IC50 in the data set with A549, in the data set on A2780, in the data set with HCT-8, in the data set with Bel-7402 and in the data set on BGC-823 was greater than 10000 nM each time. Also, in data set [1], the HC50 was found to be 128000 nM.

Turning to `C=C[C@](C)(CC/C=C(\CO)C(=O)O[C@H]1[C@H](O[C@](C)(C=C)CC/C=C(\C)C(=O)O[C@H]2[C@H](O)[C@@H](O)[C@H](O[C@](C)(C=C)CC/C=C(\CO)C(=O)O[C@H]3C[C@]4(C(=O)O[C@@H]5O[C@H](CO)[C@@H](O)[C@H](O)[C@H]5O[C@@H]5O[C@@H](C)[C@H](O[C@@H]6O[C@@H](CO)[C@H](O)[C@H]6O)[C@@H](O[C@@H]6O[C@H](CO)[C@@H](O)[C@H](O)[C@H]6O)[C@H]5O)[C@H](O)C[C@]5(C)C(=CC[C@@H]6[C@@]7(C)CC[C@H](O[C@@H]8O[C@H](CO[C@@H]9O[C@H](C)[C@H](O)[C@H](O)[C@H]9O[C@@H]9OC[C@@H](O)[C@H](O)[C@H]9O)[C@@H](O)[C@H](O)[C@H]8O[C@@H]8O[C@H](CO)[C@@H](O)[C@H](O)[C@H]8O)C(C)(C)[C@@H]7CC[C@]65C)[C@@H]4CC3(C)C)O[C@@H]2C)O[C@H](C)[C@@H](O)[C@@H]1O)O[C@@H]1O[C@H](C)[C@@H](O)[C@H](O)[C@H]1O` [ALBIZOSIDE B], the IC50 was determined as 300 nM in the data set on A549; 1200 nM in the data set with A2780; 1300 nM in the data set on HCT-8; 1300 nM with Bel-7402; 3800 nM in the data set on BGC-823. Besides, the concentration for 50% haemolysis (HC50) in data set [1] is 700 nM.

`C=C[C@](C)(CC/C=C(\CO)C(=O)O[C@H]1[C@H](O[C@](C)(C=C)CC/C=C(\C)C(=O)O[C@H]2[C@H](O)[C@@H](O)[C@H](O[C@](C)(C=C)CC/C=C(\CO)C(=O)O[C@H]3C[C@]4(C(=O)O[C@@H]5O[C@H](CO)[C@@H](O)[C@H](O)[C@H]5O[C@@H]5O[C@@H](C)[C@H](O[C@@H]6O[C@@H](CO)[C@H](O)[C@H]6O)[C@@H](O[C@@H]6O[C@H](CO)[C@@H](O)[C@H](O)[C@H]6O)[C@H]5O)[C@H](O)C[C@]5(C)C(=CC[C@@H]6[C@@]7(C)CC[C@H](O[C@@H]8O[C@H](CO[C@@H]9O[C@H](C)[C@H](O)[C@H](O)[C@H]9O[C@@H]9OC[C@@H](O)[C@H](O)[C@H]9O)[C@@H](O)[C@H](O)[C@H]8O)C(C)(C)[C@@H]7CC[C@]65C)[C@@H]4CC3(C)C)O[C@@H]2C)O[C@H](C)[C@@H](O)[C@@H]1O)O[C@@H]1O[C@H](C)[C@@H](O)[C@H](O)[C@H]1O` [ALBIZOSIDE A]: the IC50 turned out to be 1900 nM in the data set on A549; 1300 nM in the data set with A2780; 5600 nM in the data set on HCT-8; 2600 nM in the data set with Bel-7402; 1600 nM in the data set with BGC-823. Moreover, the HC50 in data set [1] was 400 nM.
